In ChEMBL document CHEMBL1138764, “Resistance-modifying agents. 11.(1) Pyrimido[5,4-d]pyrimidine modulators of antitumor drug activity. Synthesis and structure-activity relationships for nucleoside transport inhibition and binding to alpha1-acid glycoprotein” (J Med Chem, 2004):

Columns and labels:
L1210 [1] = test: Inhibition of [3H]thymidine uptake in L1210 cells at 1 uM; type: functional; conditions: Mus musculus
Method in brief: (§1)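 ³H-thymidine uptake into L1210 leukaemia cells measured by a modified rapid-mixing technique with inhibitor-stop. Values are mean ± SD of three or more separate determinations. IC50 is interpolated from concentration–inhibition curves.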

L1210 [2] = test: Inhibition of [3H]thymidine uptake in L1210 cells at 10 uM; type: functional; conditions: Mus musculus; method in brief: as §1
L1210 [3] = test: Inhibition of [3H]thymidine uptake in L1210 cells; type: functional, cell-based; conditions: Mus musculus; method in brief: as §1
L1210 [4] = test: Inhibition of [3H]thymidine uptake in L1210 cells in the presence of 5 mg/mL human AGP at 1 uM; type: functional, Mus musculus
Method in brief: (§2)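 Rapid-mixing, inhibitor-stop ³H-thymidine uptake into L1210 leukaemia cells run with 5 mg/mL human AGP present. Values are mean ± SD of three or more separate determinations. Significance of the difference from inhibition without AGP is taken at p ≤ 0.05.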

L1210 [5] = test: Tested for the reduction in inhibition of [3H]thymidine uptake in L1210 cells in the presence of 5 mg/mL human AGP; type: functional, Mus musculus; method in brief: as §2
L1210 [6] = test: Inhibition of [3H]-thymidine uptake in L1210 cells in the presence of 5 mg/mL human AGP at 10 uM; type: functional, Mus musculus; method in brief: as §2
L1210 [7] = test: Compound was tested for the inhibition of [3H]thymidine uptake in L1210 cells at 100 uM; type: functional; conditions: Mus musculus; method in brief: as §1
L1210 [8] = test: Compound was tested for the inhibition of [3H]thymidine uptake in L1210 cells at 3 uM; type: functional; conditions: Mus musculus; method in brief: as §1
L1210 [9] = test: Tested for the reduction in inhibition of [3H]-thymidine uptake in L1210 cells in the presence of 5 mg/mL human AGP; NS, no significant reduction in inhibition by AGP; type: functional, cell-based; conditions: Mus musculus; method in brief: as §2
L1210 [10] = test: Compound was tested (100 uM) for the inhibition of [3H]thymidine uptake in L1210 cells in the presence of 5 mg/mL human AGP; type: functional, Mus musculus; method in brief: as §2

Structure (SMILES)	inhibition at 1 µM (L1210 [1])	inhibition at 10 µM (L1210 [2])	IC50 (L1210 [3])	Inhibition (L1210 [4])	Reduction (L1210 [5])	Inhibition (L1210 [6])	inhibition at 100 µM (L1210 [7])	inhibition at 3 µM (L1210 [8])	Reduction (L1210 [9])	Inhibition (L1210 [10])
OCCN(CCO)c1nc(NCc2ccccc2)c2nc(N(CCO)CCO)nc(NCc3ccccc3)c2n1	51%	91%	600 nM	21%	44%	75%	–	–	–	–
OCC(O)COc1nc(N2CCCCC2)c2nc(OC[C@@H](O)CO)nc(N3CCCCC3)c2n1 (some centres not stated)	–	37%	8800 nM	–	22%	29%	91%	–	–	–
CC1(C)OC[C@@H](COc2nc(N3CCCCC3)c3nc(OC[C@@H]4COC(C)(C)O4)nc(N4CCCCC4)c3n2)O1	–	100%	–	–	–	–	–	76%	–	–
COc1ccc(CNc2nc(OCCO)nc3c(NCc4ccc(OC)cc4)nc(OCCO)nc23)cc1	40%	88%	670 nM	–	–	–	–	–	No significant reduction in inhibition	–
CC(O)CNc1nc(NCc2ccc3c(c2)OCO3)c2nc(NCC(C)O)nc(NCc3ccc4c(c3)OCO4)c2n1 (configuration not stated)	69%	90%	260 nM	64%	–	–	–	–	No significant reduction in inhibition	–
OCC(O)COc1nc(N2CCCCC2)c2nc(OCC(O)CO)nc(N3CCCCC3)c2n1 (configuration not stated)	–	32%	–	–	–	34%	83%	–	No significant reduction in inhibition	80%
